{"source": "paper PMC7771297", "about": "(Oncogene, 2017)", "key": {"[1]": {"system": "PAIII rat prostate adenocarcinoma cells", "test": "IP-MS of PTHrP1–17 in PAIII conditioned media with MMP inhibition", "type": "cell-based"}, "[2]": {"system": "SAOS-2 osteosarcoma cells", "test": "IP-MS of PTHrP1–17 in SAOS-2 conditioned media with exogenous MMP-3", "type": "cell-based, human", "conditions": "SAOS-2+MMP-3 100 ng/ml; SAOS-2 alone = 0.004"}, "[3]": {"system": "PTH1R", "conditions": "PTH1R overexpressing CHO-K1 cells; cited from earlier work"}, "[4]": {"system": "PTH1R", "conditions": "PTH1R overexpressing CHO-K1 cells; cited from earlier work", "remark": "listed apart in the source"}, "[5]": {"system": "SCID-Beige mice", "test": "Murine model of ectopic bone formation", "type": "in vivo, mouse", "conditions": "40 μg/kg/day s.c., 21 days", "procedure,_shortened": "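Gelfoam sponges loaded with 1 × 10^6 bone marrow MSCs from C57BL/6 mice were implanted s.c. into randomized 6-week-old male SCID-Beige mice, two implants per flank, n = 3/group. After 1-week recovery, peptides or vehicle were injected s.c. daily at 40 μg/kg/day for 21 days. Ossicles were excised for μCT and trichrome histology, with bone matrix quantified.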"}, "[6]": {"molecular_target": "T1, PTH1R (Mus musculus, UniProt P41593)", "T1 sequence (P41593 27-591)": "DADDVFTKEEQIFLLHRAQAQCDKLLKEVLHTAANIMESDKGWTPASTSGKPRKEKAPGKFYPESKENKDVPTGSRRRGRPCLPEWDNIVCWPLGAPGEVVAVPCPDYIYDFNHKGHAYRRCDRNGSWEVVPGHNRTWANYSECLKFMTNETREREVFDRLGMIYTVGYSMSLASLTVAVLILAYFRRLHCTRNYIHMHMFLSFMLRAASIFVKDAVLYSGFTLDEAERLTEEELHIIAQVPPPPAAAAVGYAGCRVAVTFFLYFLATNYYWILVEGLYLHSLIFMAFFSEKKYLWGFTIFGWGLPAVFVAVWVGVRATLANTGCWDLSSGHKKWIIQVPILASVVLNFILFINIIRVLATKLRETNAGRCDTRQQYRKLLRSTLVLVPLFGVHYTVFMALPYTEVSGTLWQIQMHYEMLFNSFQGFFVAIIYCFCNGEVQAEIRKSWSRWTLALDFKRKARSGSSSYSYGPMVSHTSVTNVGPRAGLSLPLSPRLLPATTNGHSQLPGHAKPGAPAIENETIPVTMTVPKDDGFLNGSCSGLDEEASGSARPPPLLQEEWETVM", "test": "ERK phosphorylation in PTH1R knockdown MC3T3 cells", "type": "cell-based", "conditions": "shPTH1R MC3T3 versus control shRNA, 10 nM for 5 min", "procedure,_shortened": "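PTH1R knockdown MC3T3 clones were made by lentiviral transduction of a pool of three shRNAs, with scrambled-sequence shControl clones; clone D was used. Cells got peptides for 5 min and were lysed in RIPA. Phospho-ERK immunoblots were blocked in 5% BSA, detected with HRP secondary and normalised to actin loading control. Triplicate experiments.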"}, "[7]": {"system": "osteoprotegerin (OPG)", "test": "OPG expression in whole bone marrow co-cultures", "type": "cell-based, mouse", "conditions": "10 nM for 48 h"}, "[8]": {"system": "osteoblasts", "test": "Tumour necrosis factor-α-induced cell death of osteoblasts", "type": "cell-based"}, "[9]": {"system": "ERK phosphorylation in MC3T3 osteoblasts", "test": "ERK phosphorylation in osteoblasts", "type": "cell-based, mouse", "conditions": "10 nM, 5 min, serum free media, vs control or scrambled peptide"}, "[10]": {"system": "ERK phosphorylation in MSCs", "test": "ERK phosphorylation in primary MSCs", "type": "cell-based, mouse", "conditions": "10 nM, 5 min, vs control or scrambled peptide"}, "[11]": {"molecular_target": "T1, PTH1R", "test": "cAMP production in MC3T3 osteoblasts", "type": "cell-based", "conditions": "MC3T3, 10 nM for 15 min, n = 5/group", "procedure,_shortened": "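MC3T3 osteoblasts were plated at 2.5 × 10^4 cells/well and exposed to peptides for 15 min (range 1–100 tested), n = 5/group. cAMP was measured with the cAMP-Glo luminescent assay. The forskolin analogue NKH477 (15 min) served as positive control. Groups were compared by ANOVA with Tukey's test.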"}, "[12]": {"molecular_target": "MMP-3 (Homo sapiens, UniProt P08254)", "sequence (P08254 100-272 limits assumed)": "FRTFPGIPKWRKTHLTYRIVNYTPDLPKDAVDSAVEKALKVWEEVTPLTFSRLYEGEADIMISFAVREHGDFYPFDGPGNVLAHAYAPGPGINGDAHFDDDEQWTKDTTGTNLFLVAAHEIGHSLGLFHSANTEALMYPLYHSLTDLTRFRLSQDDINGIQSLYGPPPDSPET", "test": "MMP-3 processing of PTHrP", "type": "in vitro ADME", "conditions": "MALDI-TOF", "procedure,_shortened": "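Recombinant PTHrP1–86 (100 ng) was digested 1 h with active MMP-3 (100 ng) in 0.15 M NaCl, Tris pH 7.6 buffer. Products were resolved by SDS-PAGE with Coomassie staining and by immunoblot. N-terminal sequencing was done, and for MALDI-TOF peptides were C18-extracted and mixed with α-cyano-4-hydroxycinnamic acid matrix.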"}, "[13]": {"system": "calvariae of Rag2−/− neonates", "test": "Neonatal calvaria ex vivo assay", "parameters": "species or system mouse", "conditions": "10 nM, 14 days, n = 4/group", "procedure,_shortened": "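Calvariae were isolated from 4-day-old Rag2−/− neonates and kept in organ culture. They were exposed to peptides for 14 days, n = 4/group.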"}, "[14]": {"system": "CREB phosphorylation in MC3T3 osteoblasts", "test": "CREB phosphorylation in MC3T3 osteoblasts", "type": "cell-based, mouse", "conditions": "MC3T3, 10 nM for 5 min in serum free media", "procedure,_shortened": "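Immunoblot of MC3T3 osteoblasts exposed to peptides for 5 min in serum-free media. Controls were serum-free (S0), 10% serum (S10) and a scrambled peptide. Cells were lysed in RIPA buffer (pH 8) and protein was measured by BCA. Blots were blocked in 5% BSA for 1 h, probed with primary antibody then HRP-conjugated secondary, with actin as loading control. Run in triplicate.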"}, "[15]": {"molecular_target": "T1, PTH1R", "test": "Calcium flux in PTH1R knockdown MC3T3 cells", "type": "cell-based", "conditions": "shPTH1R versus shControl MC3T3, 10 nM", "procedure,_shortened": "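Stable shPTH1R MC3T3 clones came from lentiviral transduction of three pooled PTH1R shRNAs; shControl clones carried a scrambled sequence. Cells (1 × 10^5) were loaded with Fluo-4 Direct. Time-lapse microscopy followed fluorescence after peptide addition. Increases (RFU) were measured in single cells, n = 20/group, from three fields per condition. A second shPTH1R clone was also tested.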"}, "[16]": {"system": "MSCs", "test": "Migration of primary MSCs", "type": "cell-based, mouse", "conditions": "10 nM in serum free media, 6 h / 5-h (methods), n = 3/group"}, "[17]": {"system": "MC3T3 cells", "test": "Migration of MC3T3 osteoblasts", "type": "cell-based, mouse", "conditions": "MC3T3, 10 nM in serum free media, 6 h / 5-h (methods), n = 3/group", "procedure,_shortened": "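Modified Boyden chamber assay: after 24-h serum starvation, 5 × 10^5 MC3T3 cells were seeded in the upper chamber (n = 3/group). Migration toward peptide in serum-free media ran at 37 °C, 5 h per methods (6 h in legend). Serum-free and 1% serum media were negative and positive controls. Cells were counted per ×20 field in five micrographs per condition.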"}, "[18]": {"molecular_target": "T1, PTH1R", "test": "Calcium flux in MC3T3 osteoblasts", "type": "cell-based", "conditions": "MC3T3, 10 nM, fluorescence in individual cells, n = 20/group", "procedure,_shortened": "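MC3T3 cells (1 × 10^5) were loaded with Fluo-4 Direct calcium reagent and imaged by time-lapse fluorescence microscopy before and after peptide addition (0 and 60 s frames shown). Fluorescence rise was quantified in individual cells, n = 20/group, from three fields of view per condition.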"}, "[19]": {"system": "SCID-Beige mice", "test": "In vivo calvarial injection assay", "parameters": "species or system mouse", "conditions": "2 μg s.c. over the calvaria every 6 h for 3 days, n = 3/group", "procedure,_shortened": "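Randomized 4–6-week-old female SCID-Beige mice (n = 3/group) received 2 μg peptide s.c. over the calvaria every 6 h for 3 days. Calvariae were harvested 10 h after the last injection, fixed and scanned by high-resolution μCT. They were then decalcified (14% EDTA, pH 7.4, 3 days) and paraffin-embedded, and 5 μm sections were stained with H&E, trichrome and TRAcP. Bone-lining multinucleated TRAcP-positive osteoclasts were counted per μm bone.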"}, "[20]": {"system": "RANKL", "test": "RANKL expression in whole bone marrow co-cultures", "type": "cell-based, mouse", "conditions": "10 nM for 48 h"}, "[21]": {"conditions": "bone marrow cultures, n = 3/group"}}, "data": [{"compound": "CNC(=O)[C@H](Cc1c[nH]c2ccccc12)NC(=O)[C@@H](CC(=O)NO)CC(C)C", "note": "[GM6001]", "values": [{"measurement": "reduction of the amount of PTHrP1–17 in conditioned media", "setting": "[1]; PAIII, GM6001 10 μM, serum free 24 h, IP-MS with SIS1–17", "value": 77, "unit": "%"}, {"measurement": "ratio of endogenous PTHrP1–17 to PTHrP1–17 SIS (peak areas)", "setting": "[1]; PaIII+GM6001 10 μM, PaIII alone = 0.13", "value": 0.03}]}, {"compound": "MMP-3: recombinant MMP-3 (Millipore, #444217) added to SAOS-2 cells", "values": [{"measurement": "ratio of endogenous PTHrP1–17 to PTHrP1–17 SIS (peak areas)", "setting": "[2]", "value": 0.03}]}, {"compound": "PTHrP1–16: N-terminal PTHrP fragment of a recent study (ref 31) (AVSEHQLLHDKGKSIQ; UniProt P12272 37-52, looked up, fragment)", "values": [{"measurement": "cAMP production", "setting": "[3]", "value": "does not result in cAMP production"}, {"measurement": "calcium flux", "setting": "[4]", "value": "no effect on calcium flux"}]}, {"compound": "PTHrP1–36: mature 36 amino acid form of parathyroid hormone-related protein (ProImmune)", "values": [{"measurement": "osteoid in trichrome stained ossicle sections", "setting": "[5]; n = 3/group", "value": "a significant amount of osteoid"}, {"measurement": "trabecular bone volume of hind limbs", "setting": "[5]; compared to control", "value": "significantly more bone"}, {"measurement": "bone formation in ectopic ossicles, μCT", "setting": "[5]; intermittent, n = 3/group", "value": "revealed bone formation"}, {"measurement": "ability to induce ERK phosphorylation in PTH1R knockdown cells", "setting": "[6]", "value": "abrogated"}, {"measurement": "OPG expression (real-time PCR)", "setting": "[7]; [21]", "value": "suppressing OPG"}, {"measurement": "OPG expression (RT-PCR)", "setting": "[7]; primary bone marrow cultures", "value": "appeared to suppress the expression of osteoprotegerin (OPG)"}, {"measurement": "prevention of tumour necrosis factor-α-induced cell death", "setting": "[8]", "value": "did not prevent"}, {"measurement": "ERK phosphorylation", "setting": "[9]", "value": "induced ERK phosphorylation within 5 min"}, {"measurement": "ERK phosphorylation", "setting": "[10]", "value": "induced ERK phosphorylation within 5 min"}, {"measurement": "cAMP production", "setting": "[11]", "value": "induced cAMP"}, {"measurement": "further cleavage of PTHrP1–36 by MMP-3", "setting": "[12]; 0.15 M NaCl, 50 mM Tris pH 7.6", "value": "further cleaved to distinct stable peptide products"}, {"measurement": "time in which MMP-3 generated the main PTHrP products", "setting": "[12]; kinetic analyses", "value": "≤ 1", "unit": "h"}, {"measurement": "bone formation in calvaria ex vivo", "setting": "[13]", "value": "no evidence of bone formation"}, {"measurement": "degradation of calvaria ex vivo", "setting": "[13]", "value": "significant degradation of the calvaria"}, {"measurement": "CREB phosphorylation", "setting": "[14]", "value": "only induced by PTHrP1–36"}, {"measurement": "calcium flux in PTH1R knockdown cells", "setting": "[15]", "value": "significantly reduced"}, {"measurement": "migration", "setting": "[16]", "value": "significantly increased migration"}, {"measurement": "migration", "setting": "[17]", "value": "significantly increased migration"}, {"measurement": "calcium flux", "setting": "[18]", "value": "triggered increases in calcium flux"}, {"measurement": "bone resorption of calvaria", "setting": "[19]", "value": "displayed areas of extensive bone resorption"}, {"measurement": "RANKL expression (real-time PCR)", "setting": "[20]; [21]", "value": "significantly enhanced RANKL expression"}, {"measurement": "ratio of average RANKL:OPG transcripts", "setting": "[20]; bone marrow cultures, real-time PCR", "value": 15.03}, {"measurement": "RANKL expression (RT-PCR)", "setting": "[20]; primary bone marrow cultures", "value": "increased RANKL expression"}]}]}
